In publication PMC3609577 (Diabetes, 2013):
Blank lines part the entries; values can stand above or below the molecule they belong to.

Experiments:
[1] = target: T1, recombinant human CD38 (Homo sapiens, UniProt P28907); test: In vitro CD38 ADP-ribosyl-cyclase activity; format: biochemical
T1 sequence (P28907 43-300 limits assumed): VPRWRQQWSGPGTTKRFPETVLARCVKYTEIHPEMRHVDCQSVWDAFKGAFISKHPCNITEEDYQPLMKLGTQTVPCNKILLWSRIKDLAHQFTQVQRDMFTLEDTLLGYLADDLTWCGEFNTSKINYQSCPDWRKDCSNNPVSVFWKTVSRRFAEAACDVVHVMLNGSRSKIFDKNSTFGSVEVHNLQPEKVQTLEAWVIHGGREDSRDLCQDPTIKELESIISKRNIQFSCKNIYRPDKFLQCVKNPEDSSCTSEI

[2] = target: T2, endogenous CD38 (A549 cells) (Homo sapiens, UniProt P28907); test: Endogenous CD38 NAD+ase activity in protein lysates from A549 cells; format: biochemical
T2 sequence (P28907 1-300): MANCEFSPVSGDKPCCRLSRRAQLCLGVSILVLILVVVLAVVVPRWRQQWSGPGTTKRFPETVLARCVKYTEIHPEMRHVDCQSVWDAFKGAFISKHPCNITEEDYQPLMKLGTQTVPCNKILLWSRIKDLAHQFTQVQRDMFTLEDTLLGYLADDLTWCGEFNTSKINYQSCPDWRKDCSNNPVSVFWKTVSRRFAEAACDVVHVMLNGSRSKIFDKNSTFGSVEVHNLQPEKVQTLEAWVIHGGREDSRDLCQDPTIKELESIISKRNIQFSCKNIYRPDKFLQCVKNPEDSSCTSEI

[3] = test system: A549 cells; test: Intracellular NAD+ levels in A549 cells; format: cell-based, human; details: for Intracellular NAD+ levels over time in cells incubated in PBS: A549 cells in PBS, quercetin 50 μmol/L, apigenin 25 μmol/L; for Intracellular NAD+ levels, dose response: A549 cells, 6 h incubation
[4] = test system: wild-type and CD38 knockout MEFs; test: Intracellular NAD+ levels in wild-type and CD38 knockout MEFs; format: cell-based, mouse; details: quercetin 50 μmol/L, 6 h; for Intracellular NAD+ levels in CD38 knockout MEFs: apigenin 25 μmol/L
[5] = target: T3, CD38 (Mus musculus, UniProt P56528); test: Liver CD38 activity, NAD+ and protein readouts in high-fat diet obese mice; format: in vivo; details: 100 mg/kg i.p. daily for 1 week vs vehicle
T3 sequence (P56528 1-304): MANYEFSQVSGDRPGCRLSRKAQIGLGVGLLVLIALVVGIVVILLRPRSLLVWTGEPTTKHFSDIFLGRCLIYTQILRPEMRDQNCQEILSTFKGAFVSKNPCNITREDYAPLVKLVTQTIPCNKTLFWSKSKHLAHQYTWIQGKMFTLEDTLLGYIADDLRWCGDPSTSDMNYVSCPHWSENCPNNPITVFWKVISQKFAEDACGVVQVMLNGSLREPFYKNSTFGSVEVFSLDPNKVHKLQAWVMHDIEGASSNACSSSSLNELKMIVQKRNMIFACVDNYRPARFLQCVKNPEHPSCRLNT
Outline: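 Twelve 20-week-old C57BL/6 mice were fed a high-fat diet (60% of calories from fat) ad libitum for 4 weeks, then randomised into two groups. Groups received the test compound at 100 mg/kg i.p. or DMSO vehicle once daily for 7 days while staying on the diet. Hepatic NAD+ was measured by enzymatic cycling. Liver lysates were immunoblotted with anti-acetyl-lysine and quantified as intensity-profile area; n = 3 per group.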

[6] = test system: C57BL/6 mice on a high-fat diet; test: Glucose homeostasis and liver lipid metabolism in high-fat diet obese mice; format: in vivo, mouse
[7] = test system: HepG2 cells; test: Protein acetylation in HepG2 cells; format: cell-based, human
[8] = test system: HepG2 cells; test: Lipid accumulation in HepG2 cells; format: cell-based, human; details: 0.5 mmol/L oleate/palmitate (2:1) plus 25 μmol/L apigenin
[9] = test system: AMPK; details: cited from earlier work
[10] = test system: atherosclerosis in mice; details: cited from earlier work
[11] = target: T1, recombinant human CD38; test: In vitro CD38 NAD+ase activity; format: biochemical
[12] = test system: SIRT1; details: cited from earlier work
[13] = test system: CD38; details: ref Kellenberger et al. 19; cited from earlier work

IC50 [1]: 12.8 ± 1.6 µM | IC50 [2]: 14.8 ± 2.2 µM | CD38 activity in the liver [5]: decreased CD38 activity in the liver | Hepatic NAD+ levels [5]: increase in hepatic NAD^+ levels
Compound: O=c1cc(-c2ccc(O)cc2)oc2cc(O)cc(O)c12 [apigenin, 5,7-dihydroxy-2-(4-hydroxyphenyl)-4H-1-benzopyran-4-one]
Intracellular NAD+ levels over time in cells incubated in PBS [3]: protected against NAD^+ depletion | Intracellular NAD+ levels, dose response [3]: increased NAD^+ levels in cells in a dose-dependent manner | Intracellular NAD+ levels in CD38 knockout MEFs [4]: had no effect on NAD^+ levels | Global acetylation of proteins in liver (acetyl-lysine antibody) [5]: statistically significant decrease in global acetylation of proteins | Liver expression of CD38, SIRT1, Nampt (immunoblot) [5]: no significant differences in the expression of CD38, SIRT1, or Nampt | Liver phosphorylation (Thr172) and total levels of AMPK (immunoblot) [5]: did not see any changes in phosphorylation or total levels of AMPK | Total triglyceride content in the liver ([6]; 100 mg/kg i.p. daily for 1 week vs control): lower triglyceride levels in the liver | Liver mRNA expression of lipid oxidation markers (RT-PCR) ([6]; 100 mg/kg i.p. daily for 1 week vs vehicle): increased expression of the enzymes MCAD and LCAD in the liver | Glucose homeostasis (glucose tolerance test, AUC) ([6]; 100 mg/kg i.p. daily for 1 week, 1.5 g/kg i.p. dextrose): improve glucose homeostasis | Food intake and body weight during treatment ([6]; 100 mg/kg i.p. daily for 7 days vs vehicle): no difference in these parameters between groups | Fasting blood glucose levels ([6]; 100 mg/kg i.p. daily, 24 h fasting, day 7): significantly lower | Blood glucose levels, ad libitum feeding ([6]; 100 mg/kg i.p. daily, after 4 days of treatment vs control): significantly lower blood glucose levels | Total protein acetylation ([7]; apigenin 25 μmol/L, 6 h): decreases total protein acetylation | Acetylation of p53 (K382) and RelA/p65 (K310) ([7]; apigenin 25 M (so in the source), 4 hours, MG132 10 µM): decreased acetylation of p53 at K382 and also of RelA/p65 at K310 | Lipid accumulation (total triglycerides) in cells [8]: decreases lipid accumulation in cells | AMPK activation [9]: very poor AMPK activator | Atherosclerosis in mice [10]: ameliorate atherosclerosis in mice

IC50 [11]: 13.8 ± 2.1 µM | IC50 [2]: 16.4 ± 1.8 µM
Compound: O=c1c(O)c(-c2ccc(O)c(O)c2)oc2cc(O)cc(O)c12 [quercetin, 2-(3,4-dihydroxyphenyl)-3,5,7-trihydroxy-4H-chromen-4-one]
Intracellular NAD+ levels over time in cells incubated in PBS [3]: NAD^+ levels were stable over time | Intracellular NAD+ levels, dose response [3]: promotes an increase in intracellular NAD^+ in a dose-dependent manner | Intracellular NAD+ levels in CD38 knockout MEFs [4]: does not further increase NAD^+ levels in CD38 knockout MEFs | Intracellular NAD+ levels in wild-type MEFs ([4]; wild-type MEFs): promotes an increase in NAD^+ in the wild-type MEFs | SIRT1 activation in vitro [12]: activate SIRT1 in vitro | CD38 inhibition in vitro [13]: inhibit CD38 in vitro | Atherosclerosis in mice [10]: ameliorate atherosclerosis in mice
